The source made the active and inactive calls. The rule behind the calls is not given here.
Key:
[1] = system: HCT-15; test: Antiproliferative activity against human HCT-15 cells assessed as inhibition of cell proliferation incubated for 3 days by CellTiter-Glo Luminescent Cell Viability Assay; assay type: functional, cell-based; conditions: HCT-15, 72 h
Summary of the method: (§1)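 Cancer cell lines seeded in 384-well plates on day 1; compound added on day 2 and left for 3 days. On day 5 all medium was aspirated, and viable cells were quantified by CellTiter-Glo luminescence, which measures cellular ATP. Dose-dependent effects on proliferation were determined.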

[2] = system: DAN-G; test: Antiproliferative activity against human DAN-G cells assessed as inhibition of cell proliferation incubated for 3 days by CellTiter-Glo Luminescent Cell Viability Assay; assay type: functional, cell-based; conditions: 72 h; summary of the method: as §1
[3] = system: HCT-116; test: Antitumor activity against human HCT-116 cells xenografted in nude mouse assessed as increase in caspase 3 activation at 15 to 25 mg/kg, po administered twice daily for 6 days by immunohistochemical analysis; assay type: functional, organism-based; conditions: dose 15-25 mg/kg, time 6.0 day
Summary of the method: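 HCT116 cells (2 × 10^6 in 0.15 mL 1:1 Matrigel:PBS) were implanted s.c. in nude mice. At 300–350 mm3, mice were randomized into groups of five and dosed orally twice daily with vehicle, 15 or 25 mg/kg. Tumors were harvested on days 2, 3 and 6, paraformaldehyde-fixed and IHC-stained for caspase 3 (1:200). Three serial sections were scored 0–4 (0 = <2% to 4 = >7% positive cells).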

[4] = system: HCT-116; test: Antitumor activity against human HCT-116 cells xenografted in nude mouse assessed as tumor growth inhibition at 3.3 mg/kg administered via pump for 9 days relative to control; assay type: functional; conditions: HCT-116, 216 h, time 9 day, read-out: TGI
[5] = system: HCC1187; test: Antiproliferative activity against human HCC1187 cells assessed as inhibition of cell proliferation incubated for 3 days by CellTiter-Glo Luminescent Cell Viability Assay; assay type: functional, cell-based; conditions: HCC1187, 72 h; summary of the method: as §1
[6] = target: Tyrosine-protein kinase Yes (Homo sapiens, UniProt P07947); test: Inhibition of human YES1 in presence of ATP by cellular assay
Tyrosine-protein kinase Yes, sequence (P07947 whole entry): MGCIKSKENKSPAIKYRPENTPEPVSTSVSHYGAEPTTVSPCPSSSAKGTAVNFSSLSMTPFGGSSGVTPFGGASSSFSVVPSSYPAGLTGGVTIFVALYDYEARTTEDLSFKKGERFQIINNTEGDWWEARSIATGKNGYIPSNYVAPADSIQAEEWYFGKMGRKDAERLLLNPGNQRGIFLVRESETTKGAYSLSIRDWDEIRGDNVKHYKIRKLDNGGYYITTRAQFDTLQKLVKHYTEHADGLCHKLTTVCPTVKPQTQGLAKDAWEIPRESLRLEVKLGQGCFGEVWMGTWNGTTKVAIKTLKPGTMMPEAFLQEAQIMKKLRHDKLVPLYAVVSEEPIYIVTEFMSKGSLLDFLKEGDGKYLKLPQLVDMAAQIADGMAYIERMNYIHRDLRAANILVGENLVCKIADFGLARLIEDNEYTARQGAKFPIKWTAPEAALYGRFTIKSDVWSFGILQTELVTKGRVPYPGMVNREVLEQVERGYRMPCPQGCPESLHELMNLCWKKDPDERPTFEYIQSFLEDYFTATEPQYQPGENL

[7] = target: Serine/threonine-protein kinase D1 (Homo sapiens) (UniProt Q15139); test: Inhibition of human PKCmu in presence of ATP relative to control; conditions: concentration not given here
Serine/threonine-protein kinase D1 (Homo sapiens), sequence (Q15139 whole entry): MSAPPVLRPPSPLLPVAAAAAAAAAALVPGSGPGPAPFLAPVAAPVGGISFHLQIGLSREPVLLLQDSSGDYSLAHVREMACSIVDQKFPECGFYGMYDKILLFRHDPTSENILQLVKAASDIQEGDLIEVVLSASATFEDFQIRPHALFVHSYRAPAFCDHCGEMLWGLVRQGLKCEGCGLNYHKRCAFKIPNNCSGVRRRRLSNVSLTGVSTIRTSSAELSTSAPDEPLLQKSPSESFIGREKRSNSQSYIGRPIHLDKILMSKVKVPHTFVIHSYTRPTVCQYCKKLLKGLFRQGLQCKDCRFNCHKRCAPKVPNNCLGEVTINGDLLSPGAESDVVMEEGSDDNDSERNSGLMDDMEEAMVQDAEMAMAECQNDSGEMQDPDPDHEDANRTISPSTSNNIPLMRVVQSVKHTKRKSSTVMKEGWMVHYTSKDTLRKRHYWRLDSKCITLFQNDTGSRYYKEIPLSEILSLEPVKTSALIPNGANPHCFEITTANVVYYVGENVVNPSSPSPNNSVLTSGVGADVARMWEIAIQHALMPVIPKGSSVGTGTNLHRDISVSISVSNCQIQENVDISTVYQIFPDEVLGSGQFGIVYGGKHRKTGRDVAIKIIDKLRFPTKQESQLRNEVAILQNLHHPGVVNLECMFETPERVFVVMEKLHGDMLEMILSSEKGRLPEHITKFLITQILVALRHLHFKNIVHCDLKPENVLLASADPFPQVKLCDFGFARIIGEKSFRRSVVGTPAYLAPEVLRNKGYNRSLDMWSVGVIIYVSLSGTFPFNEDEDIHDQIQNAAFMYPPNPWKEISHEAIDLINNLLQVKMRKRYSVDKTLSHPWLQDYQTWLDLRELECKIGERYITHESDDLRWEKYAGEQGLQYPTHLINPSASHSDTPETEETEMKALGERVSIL

[8] = system: BT-549; test: Antiproliferative activity against human BT-549 cells assessed as inhibition of cell proliferation incubated for 3 days by CellTiter-Glo Luminescent Cell Viability Assay; assay type: functional, cell-based; conditions: BT-549, 72 h; summary of the method: as §1
[9] = Antiproliferative activity against human 184A1 cells assessed as inhibition of cell proliferation incubated for 3 days by CellTiter-Glo Luminescent Cell Viability Assay; assay type: functional, cell-based; conditions: 184A1, 72 h; summary of the method: as §1
[10] = system: NCI-H1666; test: Inhibition of anchorage independent cell growth in human NCI-H1666 cells incubated for 6 days by Alamar blue reagent based fluorescence plate reader analysis; assay type: functional; conditions: NCI-H1666, 144 h
[11] = system: SU.86.86; test: Antiproliferative activity against human SU-86-86 cells assessed as inhibition of cell proliferation incubated for 3 days by CellTiter-Glo Luminescent Cell Viability Assay; assay type: functional, cell-based; conditions: SU.86.86, 72 h
Summary of the method: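 Cells of each line were plated in 384-well plates on day 1 and exposed to compound from day 2 for 3 days. On day 5 all medium was aspirated. Viable cell number was read by CellTiter-Glo luminescence, which quantifies cellular ATP.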

[12] = system: GTL 16 cell line; test: Antitumor activity against human GTL-16 cell line xenografted in nude mouse assessed as tumor growth inhibition at 10 mg/kg, po administered once daily for 9 to 18 days relative to control; assay type: functional; conditions: time 9-18 day, read-out: TGI
Summary of the method: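 Tumor cells were implanted s.c. into the right flank of female nu/nu nude mice aged 6–8 weeks. Animals were randomized into treatment groups once tumors were established (example: day 8 postimplant, about 170 mm3, animals >22 g). Compound in 0.5% methylcellulose was given by oral gavage. Tumors were measured with calipers two to three times per week.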

[13] = system: HCT-116; test: Antitumor activity against human HCT-116 cells xenografted in nude mouse assessed as reduction in PKCalpha phosphorylation at S569 residue at 15 to 150 mg/kg/day administered via pump for 18 hrs by Reverse-Phase protein array analysis; assay type: functional, organism-based; conditions: dose 15-150 mg/kg/day
[14] = target: AMP-activated protein kinase (AMPK) alpha-1/beta-1/gamma-1 (Homo sapiens, UniProt P54619+Q13131+Q9Y478); test: Inhibition of human AMPK alpha1/beta1/gamma1 assessed as inhibition constant in presence of ATP; assay type: protein-complex assay
AMP-activated protein kinase (AMPK) alpha-1/beta-1/gamma-1, sequence (P54619 whole entry): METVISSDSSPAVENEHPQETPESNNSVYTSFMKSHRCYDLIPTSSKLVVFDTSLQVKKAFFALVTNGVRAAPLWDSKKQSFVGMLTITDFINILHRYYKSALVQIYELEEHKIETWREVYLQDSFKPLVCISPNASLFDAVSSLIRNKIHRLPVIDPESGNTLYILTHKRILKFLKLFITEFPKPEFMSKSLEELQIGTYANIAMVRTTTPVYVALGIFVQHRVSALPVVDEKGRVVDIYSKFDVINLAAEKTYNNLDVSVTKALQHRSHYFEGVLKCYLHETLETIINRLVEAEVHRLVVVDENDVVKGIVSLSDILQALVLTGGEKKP
AMP-activated protein kinase (AMPK) alpha-1/beta-1/gamma-1, sequence (Q9Y478 whole entry): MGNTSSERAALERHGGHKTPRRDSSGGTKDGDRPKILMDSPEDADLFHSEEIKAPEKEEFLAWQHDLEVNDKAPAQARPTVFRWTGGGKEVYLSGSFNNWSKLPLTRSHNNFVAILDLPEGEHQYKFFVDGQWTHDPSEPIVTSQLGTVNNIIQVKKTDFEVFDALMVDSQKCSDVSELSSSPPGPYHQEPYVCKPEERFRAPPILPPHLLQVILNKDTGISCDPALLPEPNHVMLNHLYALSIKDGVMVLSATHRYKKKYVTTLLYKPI
AMP-activated protein kinase (AMPK) alpha-1/beta-1/gamma-1, sequence (Q13131 whole entry): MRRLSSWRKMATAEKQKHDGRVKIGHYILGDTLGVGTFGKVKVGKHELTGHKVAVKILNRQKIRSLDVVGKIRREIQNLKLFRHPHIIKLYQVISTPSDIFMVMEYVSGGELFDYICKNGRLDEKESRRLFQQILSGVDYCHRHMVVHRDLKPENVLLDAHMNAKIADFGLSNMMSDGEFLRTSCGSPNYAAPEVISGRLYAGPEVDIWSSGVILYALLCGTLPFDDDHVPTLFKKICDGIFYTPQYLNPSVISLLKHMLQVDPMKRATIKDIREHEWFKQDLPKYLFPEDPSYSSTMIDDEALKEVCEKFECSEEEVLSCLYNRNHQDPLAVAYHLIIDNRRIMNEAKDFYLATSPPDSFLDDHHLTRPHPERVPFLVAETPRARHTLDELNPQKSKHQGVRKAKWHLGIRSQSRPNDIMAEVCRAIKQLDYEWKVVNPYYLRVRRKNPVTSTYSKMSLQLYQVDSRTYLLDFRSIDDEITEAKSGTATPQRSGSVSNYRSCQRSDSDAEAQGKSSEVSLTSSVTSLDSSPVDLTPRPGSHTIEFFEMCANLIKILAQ

[15] = target: T1, Receptor-type tyrosine-protein kinase FLT3 (Homo sapiens, UniProt P36888); test: Inhibition of human FLT3 in presence of ATP
T1 sequence (P36888 whole entry): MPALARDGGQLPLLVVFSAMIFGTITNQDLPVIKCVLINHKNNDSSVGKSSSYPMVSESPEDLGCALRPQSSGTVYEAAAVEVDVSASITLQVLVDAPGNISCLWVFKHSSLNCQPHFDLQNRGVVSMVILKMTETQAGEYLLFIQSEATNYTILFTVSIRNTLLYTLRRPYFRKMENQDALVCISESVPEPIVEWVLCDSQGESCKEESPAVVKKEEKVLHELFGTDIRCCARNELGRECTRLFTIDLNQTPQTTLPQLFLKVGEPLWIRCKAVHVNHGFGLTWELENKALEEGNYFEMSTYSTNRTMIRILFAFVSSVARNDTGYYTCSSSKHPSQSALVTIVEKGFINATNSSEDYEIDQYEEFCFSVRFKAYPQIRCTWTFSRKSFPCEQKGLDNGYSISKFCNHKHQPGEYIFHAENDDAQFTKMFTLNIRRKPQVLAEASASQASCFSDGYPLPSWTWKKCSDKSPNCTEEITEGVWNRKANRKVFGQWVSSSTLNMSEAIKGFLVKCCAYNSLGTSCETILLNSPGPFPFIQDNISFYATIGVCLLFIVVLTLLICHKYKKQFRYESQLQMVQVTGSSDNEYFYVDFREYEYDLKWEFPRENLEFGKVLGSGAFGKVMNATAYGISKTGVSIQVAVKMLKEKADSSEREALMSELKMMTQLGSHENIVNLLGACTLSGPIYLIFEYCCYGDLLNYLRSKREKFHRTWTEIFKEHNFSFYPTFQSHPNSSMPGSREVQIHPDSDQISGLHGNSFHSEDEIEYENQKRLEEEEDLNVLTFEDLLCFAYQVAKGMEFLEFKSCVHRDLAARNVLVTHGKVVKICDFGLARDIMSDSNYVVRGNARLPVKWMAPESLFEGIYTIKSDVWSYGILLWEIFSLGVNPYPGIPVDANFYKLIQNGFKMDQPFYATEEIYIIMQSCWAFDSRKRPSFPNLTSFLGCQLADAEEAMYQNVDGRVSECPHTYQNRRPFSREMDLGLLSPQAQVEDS

[16] = Antiproliferative activity against human Hs 700T cells assessed as inhibition of cell proliferation incubated for 3 days by CellTiter-Glo Luminescent Cell Viability Assay; assay type: functional, cell-based; conditions: 72 h; summary of the method: as §1
[17] = target: Serine/threonine-protein kinase PAK 4 (Homo sapiens, UniProt O96013); conditions: dose 50.0 µM
Serine/threonine-protein kinase PAK 4, sequence (O96013 whole entry, looked up): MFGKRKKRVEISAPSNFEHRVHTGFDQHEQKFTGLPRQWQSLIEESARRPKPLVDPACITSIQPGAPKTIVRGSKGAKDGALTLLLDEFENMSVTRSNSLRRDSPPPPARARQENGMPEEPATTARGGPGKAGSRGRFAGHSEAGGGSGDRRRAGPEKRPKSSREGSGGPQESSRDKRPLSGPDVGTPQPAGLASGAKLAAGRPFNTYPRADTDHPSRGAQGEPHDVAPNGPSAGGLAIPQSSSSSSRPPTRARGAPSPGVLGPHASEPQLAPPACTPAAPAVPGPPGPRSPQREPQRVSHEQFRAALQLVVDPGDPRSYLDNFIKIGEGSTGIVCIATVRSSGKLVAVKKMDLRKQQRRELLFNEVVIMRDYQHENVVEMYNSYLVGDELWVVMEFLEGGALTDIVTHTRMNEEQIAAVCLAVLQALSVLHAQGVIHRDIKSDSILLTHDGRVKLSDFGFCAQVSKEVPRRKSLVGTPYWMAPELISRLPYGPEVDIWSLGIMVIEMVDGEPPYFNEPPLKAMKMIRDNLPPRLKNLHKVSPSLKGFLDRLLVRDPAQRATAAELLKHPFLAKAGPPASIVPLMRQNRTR

[18] = system: NCI-H1395; test: Inhibition of anchorage independent cell growth in human NCI-H1395 cells incubated for 6 days by Alamar blue reagent based fluorescence plate reader analysis; assay type: functional; conditions: NCI-H1395, 144 h

IC50 [1]: 10 µM
IC50 [5]: 0.24 nM
IC50 [6]: 612 nM
inhibition [7]: 96%
IC50 [8]: 0.41 nM
IC50 [10]: 6.25 nM
Ki [14]: 5 nM
IC50 [15]: 96 nM
TdeltaS [17]: 6.7 kcal/mol
IC50 [18]: 7.62 nM
Compound: Cc1nc(Nc2n[nH]c3c2CN(C(=O)N[C@H](CN(C)C)c2ccccc2)C3(C)C)c2sccc2n1 [PF-03758309]
IC50 [2]: 518 nM
Activity [3]: Active
inhibition in vivo at 3.3 mg/kg [4]: 114%
IC50 [9]: 0.83 nM
IC50 [11]: 898 nM
inhibition in vivo at 10 mg/kg [12]: 0%
Activity [13]: Active
IC50 [16]: 2380 nM

Reference: ChEMBL document CHEMBL5678802, “Small-molecule p21-activated kinase inhibitor PF-3758309 is a potent inhibitor of oncogenic signaling and tumor growth” (Proc Natl Acad Sci U S A, 2010)
